{"source": "ChEMBL document CHEMBL1806454", "about": "“8-Aryl- and alkyloxycaffeine analogues as inhibitors of monoamine oxidase” (Eur J Med Chem, 2011)", "key": {"[1]": {"molecular_target": "T1, Amine oxidase [flavin-containing] B (Homo sapiens, UniProt P27338)", "T1 sequence (P27338 whole entry)": "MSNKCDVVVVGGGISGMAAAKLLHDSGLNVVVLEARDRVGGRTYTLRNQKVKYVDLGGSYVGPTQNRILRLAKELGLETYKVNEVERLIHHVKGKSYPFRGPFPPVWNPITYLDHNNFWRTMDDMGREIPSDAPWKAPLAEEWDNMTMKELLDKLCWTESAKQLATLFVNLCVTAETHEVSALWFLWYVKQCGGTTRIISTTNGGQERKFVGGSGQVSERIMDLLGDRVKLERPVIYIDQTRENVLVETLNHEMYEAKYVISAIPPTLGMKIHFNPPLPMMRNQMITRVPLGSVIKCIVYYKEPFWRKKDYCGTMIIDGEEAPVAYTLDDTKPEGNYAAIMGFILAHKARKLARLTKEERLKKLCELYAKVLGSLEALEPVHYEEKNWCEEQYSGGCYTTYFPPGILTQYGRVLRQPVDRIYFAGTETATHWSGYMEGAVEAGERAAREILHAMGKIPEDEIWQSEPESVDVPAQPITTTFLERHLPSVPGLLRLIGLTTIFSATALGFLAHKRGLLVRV", "assay": "Inhibition of recombinant human MAOB expressed in baculovirus infected insect cell microsomes using kynuramine as substrate assessed as formation of 4-hydroxyquinoline after 20 mins by fluorescence spectrophotometry", "design": "species or system Microsome"}, "[2]": {"molecular_target": "T2, Amine oxidase [flavin-containing] A (Homo sapiens, UniProt P21397)", "T2 sequence (P21397 whole entry)": "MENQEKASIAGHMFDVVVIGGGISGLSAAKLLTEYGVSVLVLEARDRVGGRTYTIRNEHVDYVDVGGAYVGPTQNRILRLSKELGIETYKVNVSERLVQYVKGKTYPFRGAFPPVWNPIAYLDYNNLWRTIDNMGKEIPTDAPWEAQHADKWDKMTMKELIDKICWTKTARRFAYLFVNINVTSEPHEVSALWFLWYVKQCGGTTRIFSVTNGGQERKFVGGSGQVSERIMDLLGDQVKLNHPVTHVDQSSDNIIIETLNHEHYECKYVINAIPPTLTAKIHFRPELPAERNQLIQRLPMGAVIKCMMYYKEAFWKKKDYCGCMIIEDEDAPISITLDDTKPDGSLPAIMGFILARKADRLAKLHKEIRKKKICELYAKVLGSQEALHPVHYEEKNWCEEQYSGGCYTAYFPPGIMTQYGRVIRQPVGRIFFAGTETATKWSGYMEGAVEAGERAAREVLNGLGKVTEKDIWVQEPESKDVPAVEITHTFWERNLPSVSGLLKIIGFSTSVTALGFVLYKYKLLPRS", "assay": "Inhibition of recombinant human MAOA expressed in baculovirus infected insect cell microsomes using kynuramine as substrate assessed as formation of 4-hydroxyquinoline after 20 mins by fluorescence spectrophotometry", "design": "species or system Microsome"}, "Homo sapiens": {"organism": "Homo sapiens", "assay": "Selectivity index, ratio of Ki for recombinant human MAOB to Ki for recombinant human MAOA", "method_in_brief": "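Recombinant human MAO-A and MAO-B in insect-cell microsomes (0.0075 mg/mL), kynuramine 45 µM (A) or 30 µM (B), inhibitor 0–100 µM, 9 concentrations, DMSO 4% final, K-phosphate 100 mM pH 7.4 isotonic with KCl, 37 °C 20 min. NaOH stop, 4-hydroxyquinoline fluorescence (ex 310/em 400 nm). Duplicate IC50 fits converted to Ki; SI = Ki(MAO-B)/Ki(MAO-A).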"}, "[3]": {"molecular_target": "T2, Amine oxidase [flavin-containing] A", "assay": "Competitive inhibition of human recombinant MAOA expressed in baculovirus infected insect cell microsomes using kynuramine as substrate assessed as 4-hydroxyquinoline formation per min per mg protein by Lineweaver-Burk plot analysis", "design": "species or system Microsome"}, "[4]": {"molecular_target": "T1, Amine oxidase [flavin-containing] B", "assay": "Competitive inhibition of human recombinant MAOB expressed in baculovirus infected insect cell microsomes using kynuramine as substrate assessed as 4-hydroxyquinoline formation per min per mg protein by Lineweaver-Burk plot analysis", "design": "species or system Microsome"}, "[5]": {"molecular_target": "T1, Amine oxidase [flavin-containing] B", "assay": "Ratio of 8-benzyloxycaffeine IC50 to compound IC50 for recombinant human MAOB expressed in baculovirus infected insect cell microsomes", "design": "species or system Microsome"}}}
{"smiles": "Cn1c(=O)c2c(nc(OCCOc3ccccc3)n2C)n(C)c1=O", "values": [{"measurement": "IC50", "setting": "[1]", "value": 0.383, "unit": "µM"}, {"measurement": "Ki", "setting": "[1]", "value": 0.28, "unit": "µM"}, {"measurement": "IC50", "setting": "[2]", "value": 20.4, "unit": "µM"}, {"measurement": "Ki", "setting": "[2]", "value": 77.1, "unit": "µM"}, {"measurement": "Ratio Ki", "setting": "Homo sapiens", "value": 0.0036}]}
{"smiles": "Cn1c(=O)c2c(nc(OCCOc3ccc(Br)cc3)n2C)n(C)c1=O", "values": [{"measurement": "IC50", "setting": "[1]", "value": 0.166, "unit": "µM"}, {"measurement": "Ki", "setting": "[1]", "value": 0.12, "unit": "µM"}, {"measurement": "IC50", "setting": "[2]", "value": 1.65, "unit": "µM"}, {"measurement": "Ki", "setting": "[2]", "value": 0.58, "unit": "µM"}, {"measurement": "Ratio Ki", "setting": "Homo sapiens", "value": 0.207}, {"measurement": "Ki", "setting": "[3]", "value": 1.18, "unit": "µM"}, {"measurement": "Ki", "setting": "[4]", "value": 0.088, "unit": "µM"}]}
{"smiles": "Cn1c(=O)c2c(nc(OCCc3ccccc3)n2C)n(C)c1=O", "values": [{"measurement": "IC50", "setting": "[1]", "value": 2.94, "unit": "µM"}, {"measurement": "Ki", "setting": "[1]", "value": 2.16, "unit": "µM"}, {"measurement": "IC50", "setting": "[2]", "value": 15.9, "unit": "µM"}, {"measurement": "Ki", "setting": "[2]", "value": 5.57, "unit": "µM"}, {"measurement": "Ratio Ki", "setting": "Homo sapiens", "value": 0.39}]}
{"smiles": "Cn1c(=O)c2c(nc(OCCOc3ccc(Cl)cc3)n2C)n(C)c1=O", "values": [{"measurement": "Ki", "setting": "[2]", "value": 0.64, "unit": "µM"}]}
{"smiles": "CC(C)CCOc1nc2c(c(=O)n(C)c(=O)n2C)n1C", "values": [{"measurement": "IC50", "setting": "[1]", "value": 14.1, "unit": "µM"}, {"measurement": "Ki", "setting": "[1]", "value": 10.3, "unit": "µM"}, {"measurement": "IC50", "setting": "[2]", "value": 27.3, "unit": "µM"}, {"measurement": "Ki", "setting": "[2]", "value": 9.57, "unit": "µM"}, {"measurement": "Ratio Ki", "setting": "Homo sapiens", "value": 1.08}]}
{"smiles": "Cn1c(=O)c2c(nc(OCC3CCCC3)n2C)n(C)c1=O", "values": [{"measurement": "IC50", "setting": "[1]", "value": 15.9, "unit": "µM"}, {"measurement": "Ki", "setting": "[1]", "value": 11.6, "unit": "µM"}, {"measurement": "IC50", "setting": "[2]", "value": 22.8, "unit": "µM"}, {"measurement": "Ki", "setting": "[2]", "value": 7.98, "unit": "µM"}, {"measurement": "Ratio Ki", "setting": "Homo sapiens", "value": 1.46}]}
{"smiles": "Cn1c(=O)c2c(nc(Oc3ccccc3)n2C)n(C)c1=O", "values": [{"measurement": "IC50", "setting": "[1]", "value": 10.7, "unit": "µM"}, {"measurement": "Ki", "setting": "[1]", "value": 7.84, "unit": "µM"}, {"measurement": "IC50", "setting": "[2]", "value": 75.2, "unit": "µM"}, {"measurement": "Ki", "setting": "[2]", "value": 26.3, "unit": "µM"}, {"measurement": "Ratio Ki", "setting": "Homo sapiens", "value": 0.3}]}
{"smiles": "Cn1c(=O)c2c(nc(OCCCc3ccccc3)n2C)n(C)c1=O", "values": [{"measurement": "IC50", "setting": "[1]", "value": 0.615, "unit": "µM"}, {"measurement": "Ki", "setting": "[1]", "value": 0.45, "unit": "µM"}, {"measurement": "IC50", "setting": "[2]", "value": 69.3, "unit": "µM"}, {"measurement": "Ki", "setting": "[2]", "value": 24.3, "unit": "µM"}, {"measurement": "Ratio Ki", "setting": "Homo sapiens", "value": 0.019}]}
{"smiles": "Cn1c(=O)c2c(nc(OCCOCc3ccccc3)n2C)n(C)c1=O", "values": [{"measurement": "IC50", "setting": "[1]", "value": 3.77, "unit": "µM"}, {"measurement": "Ki", "setting": "[1]", "value": 2.76, "unit": "µM"}, {"measurement": "IC50", "setting": "[2]", "value": 168, "unit": "µM"}, {"measurement": "Ki", "setting": "[2]", "value": 58.7, "unit": "µM"}, {"measurement": "Ratio Ki", "setting": "Homo sapiens", "value": 0.047}]}
{"smiles": "Cn1c(=O)c2c(nc(OCc3ccc(Cl)cc3)n2C)n(C)c1=O", "values": [{"measurement": "IC50", "setting": "[1]", "value": 0.065, "unit": "µM"}, {"measurement": "Ki", "setting": "[1]", "value": 0.048, "unit": "µM"}, {"measurement": "IC50", "setting": "[2]", "value": 1.34, "unit": "µM"}, {"measurement": "Ki", "setting": "[2]", "value": 0.47, "unit": "µM"}, {"measurement": "Ratio IC50", "setting": "[5]", "value": 27}, {"measurement": "Ratio Ki", "setting": "Homo sapiens", "value": 0.1}]}
{"smiles": "CC(C)CCCCOc1nc2c(c(=O)n(C)c(=O)n2C)n1C", "values": [{"measurement": "IC50", "setting": "[1]", "value": 0.381, "unit": "µM"}, {"measurement": "Ki", "setting": "[1]", "value": 0.28, "unit": "µM"}, {"measurement": "IC50", "setting": "[2]", "value": 15.2, "unit": "µM"}, {"measurement": "Ki", "setting": "[2]", "value": 5.31, "unit": "µM"}, {"measurement": "Ratio Ki", "setting": "Homo sapiens", "value": 0.053}]}
{"smiles": "Cn1c(=O)c2c(nc(OCc3ccc(Br)cc3)n2C)n(C)c1=O", "values": [{"measurement": "IC50", "setting": "[1]", "value": 0.062, "unit": "µM"}, {"measurement": "Ki", "setting": "[1]", "value": 0.045, "unit": "µM"}, {"measurement": "IC50", "setting": "[2]", "value": 1.3, "unit": "µM"}, {"measurement": "Ki", "setting": "[2]", "value": 0.46, "unit": "µM"}, {"measurement": "Ratio IC50", "setting": "[5]", "value": 27}, {"measurement": "Ratio Ki", "setting": "Homo sapiens", "value": 0.099}]}
{"smiles": "Cn1c(=O)c2c(nc(OCC3CCCCC3)n2C)n(C)c1=O", "values": [{"measurement": "IC50", "setting": "[1]", "value": 1.36, "unit": "µM"}, {"measurement": "Ki", "setting": "[1]", "value": 1, "unit": "µM"}, {"measurement": "IC50", "setting": "[2]", "value": 18.4, "unit": "µM"}, {"measurement": "Ki", "setting": "[2]", "value": 6.45, "unit": "µM"}, {"measurement": "Ratio Ki", "setting": "Homo sapiens", "value": 0.16}]}
{"smiles": "Cn1c(=O)c2c(nc(OCC3CC=CCC3)n2C)n(C)c1=O", "note": "(stereo not given)", "values": [{"measurement": "IC50", "setting": "[1]", "value": 2.99, "unit": "µM"}, {"measurement": "Ki", "setting": "[1]", "value": 2.19, "unit": "µM"}, {"measurement": "IC50", "setting": "[2]", "value": 13.8, "unit": "µM"}, {"measurement": "Ki", "setting": "[2]", "value": 4.81, "unit": "µM"}, {"measurement": "Ratio Ki", "setting": "Homo sapiens", "value": 0.45}]}
